Structures are written as SMILES. Values after ≈ are worked out from the molar mass of the structure shown.

This note sets out measurements from ChEMBL document CHEMBL1140069, “In vitro antifungal activity of polyfunctionalized 2-(hetero)arylquinolines prepared through imino Diels-Alder reactions” (2008).

Holding throughout (assay type): functional
Assay [1] concerns Trichophyton mentagrophytes. In words: Antifungal activity against Trichophyton mentagrophytes ATCC 9972 after 48 hrs by broth microdilution technique. Particulars: ATCC 9972, 48 h. A digest of the protocol:
(§1)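 CLSI broth microdilution: M-27 A2 for yeasts and M-38 A for filamentous fungi. Medium is RPMI-1640 buffered to pH 7.0 with MOPS. Compound is diluted twofold from 250 to 0.98, final DMSO ≤2%. Inoculum is 1–5 × 10³ CFU/mL. Plates are incubated at 35 °C in a moist, dark chamber and read visually at 48 h. MIC100 is the lowest concentration giving total growth inhibition versus drug-free control.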

The test system of assay [2] is Trichophyton rubrum. The experiment in a line: Antifungal activity against Trichophyton rubrum C135 isolate. Particulars: read-out: MIC100.
In assay [3] the test system is Trichophyton rubrum. In words: Antifungal activity against Trichophyton rubrum C133 isolate. Particulars: read-out: MIC100.
Assay [4] deals with Trichophyton mentagrophytes. In words: Antifungal activity against Trichophyton mentagrophytes C943 isolate. To be noted: read-out: MIC100.
In a further assay the test system is Aspergillus fumigatus. In words: Antifungal activity against Aspergillus fumigatus ATTC 26934 after 48 hrs by broth microdilution technique. A digest of the protocol:
as §1

Assay [5] has as its system Trichophyton mentagrophytes. The experiment in a line: Antifungal activity against Trichophyton mentagrophytes C132 isolate. Particulars: read-out: MIC100.
Another assay has as its system Nannizzia gypsea. The experiment in a line: Antifungal activity against Microsporum gypseum C115 after 48 hrs by broth microdilution technique. A digest of the protocol:
as §1
For orientation: Dilution methods test growth across graded concentrations, often in twofold steps.

The next assay relates to Aspergillus niger. The experiment in a line: Antifungal activity against Aspergillus niger ATCC 9029 after 48 hrs by broth microdilution technique. To be noted: ATCC 9029, 48 h. A digest of the protocol: as §1
The test system of assay [6] is Trichophyton mentagrophytes. The experiment in a line: Antifungal activity against Trichophyton mentagrophytes C539 isolate. To be noted: read-out: MIC100.
For the next assay, the system named is Saccharomyces cerevisiae. The experiment in a line: Antifungal activity against Saccharomyces cerevisiae ATCC 9763 after 48 hrs by broth microdilution technique. Particulars: ATCC 9763, 48 h. A digest of the protocol:
as §1

The test system of a further assay is Aspergillus flavus. In words: Antifungal activity against Aspergillus flavus ATCC 9170 after 48 hrs by broth microdilution technique. Particulars: ATCC 9170, 48 h. The method, boiled down: as §1
For another assay, the system named is Candida albicans. In words: Antifungal activity against Candida albicans ATCC 10231 after 48 hrs by broth microdilution technique. To be noted: ATCC 10231, 48 h. A digest of the protocol: as §1
The test system of the next assay is Cryptococcus neoformans. The experiment in a line: Antifungal activity against Cryptococcus neoformans ATCC 32264 after 48 hrs by broth microdilution technique. Particulars: ATCC 32264, 48 h. The method, boiled down: as §1
Assay [7] deals with Trichophyton rubrum. The experiment in a line: Antifungal activity against Trichophyton rubrum C137 isolate. Particulars: read-out: MIC100.
The test system of assay [8] is Trichophyton rubrum. In words: Antifungal activity against Trichophyton rubrum C136 isolate. To be noted: read-out: MIC100.
Assay [9] has as its system Trichophyton rubrum. The experiment in a line: Antifungal activity against Trichophyton rubrum C110 after 48 hrs by broth microdilution technique. A digest of the protocol:
as §1

In assay [10] the test system is Trichophyton mentagrophytes. The experiment in a line: Antifungal activity against Trichophyton mentagrophytes C364 isolate. To be noted: read-out: MIC100.
Assay [11] relates to Trichophyton mentagrophytes. The experiment in a line: Antifungal activity against Trichophyton mentagrophytes C131 isolate. To be noted: read-out: MIC100.

For the compound `Cc1cc(-c2ccncc2)nc2c(C(C)C)cccc12`, the MIC was 12.5 µg/mL (≈ 47.6 µM) in [1]; 7.8 µg/mL (≈ 29.7 µM) in the assay with Trichophyton rubrum [2]; 15.6 µg/mL (≈ 59.5 µM) in the assay on Trichophyton rubrum [3]; 7.8 µg/mL (≈ 29.7 µM) in assay [4]; above 250 µg/mL in the assay on Aspergillus fumigatus; 7.8 µg/mL (≈ 29.7 µM) in assay [5]. The MIC against Nannizzia gypsea was 12.5 µg/mL (≈ 47.6 µM); with Aspergillus niger, above 250 µg/mL; in assay [6] it was 7.8 µg/mL (≈ 29.7 µM); with Saccharomyces cerevisiae it was above 250 µg/mL; against Aspergillus flavus it was above 250 µg/mL; against Candida albicans, above 250 µg/mL. Also, the MIC was above 250 µg/mL in the assay with Cryptococcus neoformans; 7.8 µg/mL (≈ 29.7 µM) in the assay with Trichophyton rubrum [7]; 7.8 µg/mL (≈ 29.7 µM) with Trichophyton rubrum [8]; 12.5 µg/mL (≈ 47.6 µM) with Trichophyton rubrum [9] (read-out: MIC); 7.8 µg/mL (≈ 29.7 µM) in the assay on Trichophyton rubrum [9] (read-out: MIC100); 7.8 µg/mL (≈ 29.7 µM) in assay [10]. In addition, the MIC in assay [11] is 15.6 µg/mL (≈ 59.5 µM).

On to `Cc1cc(-c2cccnc2)nc2ccc(Br)cc12`, for which the MIC in assay [1] was 12.5 µg/mL (≈ 41.8 µM); against Aspergillus fumigatus, above 250 µg/mL; with Nannizzia gypsea, 12.5 µg/mL (≈ 41.8 µM); in the assay with Aspergillus niger it was above 250 µg/mL; against Saccharomyces cerevisiae it was above 250 µg/mL; against Aspergillus flavus it was above 250 µg/mL. Also, the MIC was above 250 µg/mL with Candida albicans, 250 µg/mL (≈ 836 µM) in the assay on Cryptococcus neoformans and 12.5 µg/mL (≈ 41.8 µM) in the assay with Trichophyton rubrum [9] (read-out: MIC).

As for `Cc1ccc2nc(-c3ccccc3)ccc2c1`, the MIC in assay [1] was 250 µg/mL (≈ 1140 µM); against Aspergillus fumigatus, above 250 µg/mL; in the assay on Nannizzia gypsea, 250 µg/mL (≈ 1140 µM); in the assay with Aspergillus niger it was above 250 µg/mL; in the assay with Saccharomyces cerevisiae it was above 250 µg/mL; against Aspergillus flavus it was above 250 µg/mL. Also, the MIC is above 250 µg/mL with Candida albicans, 250 µg/mL (≈ 1140 µM) against Cryptococcus neoformans and 250 µg/mL (≈ 1140 µM) in the assay with Trichophyton rubrum [9] (read-out: MIC).
